Test: Toxicity liver stage against HepG2, at 10uM
Type: cell-based
Parameters: test concentration 10 uM, cell line HepG2-A16-CD81EGFP
Settings: human, HepG2-A16-CD81EGFP cells; read-out: INHIBITION
How it was run: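 Uninfected HepG2-A16-CD81EGFP cells, 3 × 10^3 per well, 1536-well, plated on prespotted compound at 10 μM final, parasite-free screening media added to match infected plates; puromycin 10 μM positive, DMSO 0.5% negative; run in parallel with 48 h PbLuc assay at 37 °C, 5% CO2; viability by CellTiter-Glo luminescence, normalized to controls.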

Row | SMILES | cytotoxicity at 10 µM [%]
1 | Cc1ncc(CN(C)Cc2nc3cc(Cl)ccc3n2C)s1 | -42.9
2 | CCCc1nc2c(c(C)c(C)n2Cc2cccnc2)c(N)c1CC | 15
3 | Cc1ccnc(SCC(=O)Nc2csc3nc(=O)c(C)nn23)n1 | 12.2
4 | CCC(C)NC(=O)c1snnc1-c1ccc(OC)cc1 (centres undefined) | 6.93
5 | Cn1ccc2c(NC(=O)Cn3ncc4c(c3=O)CCCC4)cccc21 | 2.33
6 | CC(C)C1SCC(=O)Nc2c1c(O)nn2C1CCCCC1 (centres undefined) | 2.42
7 | O=C1CSC(c2ccc(F)c(Cl)c2)c2c(n(C3CCOCC3)[nH]c2=O)N1 (centres undefined) | 3.4
8 | Cc1cc(=O)[nH]c(-n2nc(C)c(CCC(=O)NCc3cccs3)c2C)n1 | 10.3
9 | O=C(C1=COCCO1)N1CC(Oc2nc3c(Cl)cccc3s2)C1 | 38.2
10 | O=C(NCc1ccccc1)N1CCC(Oc2ncccc2Br)CC1 | 18.3
11 | Cc1csc(C(=O)N2CC(S(=O)(=O)C3CCCCC3)C2)c1 | -2.83
12 | O=C(c1cnccn1)N1C[C@@H](c2ccccc2)[C@@]2(CCNC2=O)C1 | -1.59
13 | COc1cc(N2CC[C@@H]3O[C@@H](c4ccncn4)C[C@H]3C2)ncn1 | 12.6
14 | O=C(NC1CC1)c1cc2c(nc1O)CC(c1cccs1)CC2=O (centres undefined) | 86.1
15 | CSC1=Nc2c(cnn2-c2ccccc2)C2=NCCCN12 | 8.85
16 | Cn1nc(C(=O)NCc2cccnc2)c2c1CCS(=O)(=O)C2 | 6.09
17 | Cc1nnc(SCC(=O)NCc2ccc3c(c2)CCC(=O)N3)s1 | -5.03
18 | CCn1nc(C)c(CNC(=O)c2nnc3ccc(Cl)cc3n2)c1C | 8.1
19 | CCC(=O)N1CCCC(c2nc(N(C)C)ncc2-c2ccc(F)cc2)C1 (centres undefined) | 28.1
20 | CC(C)N(CC(=O)Nc1ccc(Br)cc1Cl)Cc1cccnc1 | 17.2
21 | Cc1c(Cl)cccc1NC(=O)CN(Cc1cccnc1)C(C)C | 4.77
22 | CC(C)(C)NC(=O)CN1CCCNCC1 | -145

Row | SMILES | cytotoxicity at 10 µM [%]
23 | Cn1ccc(N2CCCC(NC(=O)c3ccsc3)C2=O)n1 (centres undefined) | -3
24 | CN(CCN1CCN(c2ccccc2)CC1)C(=O)Nc1ccncc1 | 11.5
25 | Cc1cnn(C2CN(CC(O)COc3ccc(C#N)cc3)C2)c1 (centres undefined) | 1.81
26 | Cc1c(CS(C)(=O)=O)cccc1NCCCC1CCCC1 | 17.5
27 | Cc1nc(CN2CCc3c(nc(C4CC4)n3C)C2)nc2ccccc12 | 7.36
28 | N#Cc1ccc(NCC(=O)Nc2ncn(Cc3cccnc3)n2)cc1 | 7.65
29 | CN(CC(=O)Nc1nc2c(s1)CCCCCC2)C(=O)c1ccco1 | 37.9
30 | Cc1c(CN2CCCC(C(=O)Nc3ccccc3)C2)cc(C#N)n1C (centres undefined) | 6.75
31 | Cc1nn(C)c(NC(=O)C2SCCc3ccccc32)c1C (centres undefined) | 45.8
32 | CCC(CNC(=O)c1c(C)nn(C)c1OC)Oc1ccccc1 (centres undefined) | -4.89
33 | Cc1nc(CN2CCN(C(=O)CCc3cccc(Cl)c3)CC2)no1 | 2.93
34 | CN(C)CCCNC(=O)c1cnc(Cc2ccc(F)cc2)s1 | 3.47
35 | CN1CCN(c2cc(CNCc3cccc4c3OCO4)ccn2)CC1 | -5.31
36 | Cc1nc(C)n(CC2CCCN2CC(=O)N(C)Cc2ccc(C)o2)n1 (centres undefined) | 8.52
37 | Cc1noc(C)c1CN1CCC(c2nc3cc(Cl)ccc3o2)CC1 | -4.22
38 | CN(Cc1cccc(F)c1)C(=O)CN1CCCC(Cn2cncn2)C1 (centres undefined) | 4.64
39 | CN(Cc1ccccc1)C(=O)CSc1ccc2c(c1)OCCO2 | -9.48
40 | CCOCCC1(C(=O)N2CCCC(c3ncc[nH]3)C2)CCCC1 (centres undefined) | -1.7
41 | N#Cc1nccnc1N1CCC(OCCCc2ccccc2)C1 (centres undefined) | 4.31
42 | CNC(=O)CNC(=O)Nc1cc(-c2ccccc2)ns1 | 22
43 | CC(C)(C)CC(=O)NC(C)(C(N)=O)c1cccc(Cl)c1 (centres undefined) | 11.5
44 | NC(=O)c1cccc(CCNCc2cnc(-c3cccs3)s2)c1 | 2.49

Row | SMILES | cytotoxicity at 10 µM [%]
45 | Cc1cccc(NCc2ncc(C(C)(C)C)o2)c1 | 24.3
46 | Cc1ccc2cc(C(=O)NCCN3CCS(=O)(=O)CC3)c(C)nc2c1 | 10.5
47 | CCS(=O)(=O)c1ccc(CNc2c(Cl)cccc2C#N)cc1 | -50.6
48 | O=C(CCc1ccccc1)N1CCCCC1C1OCCO1 (centres undefined) | -45.1
49 | COc1ncccc1CN1Cc2nccn2CC(CN2CCCC2)C1 (centres undefined) | -103
50 | Cc1cc(CN2CC[C@H]3C[C@H](c4nc(C5CC5)cs4)O[C@@H]3C2)no1 | -97.6
51 | Nc1cc(N2CCCC(CO)(Cc3ccccc3F)C2)nc(N)n1 (centres undefined) | 12.8
52 | COc1ccc(C)cc1-n1c(COC(C)C)n[nH]c1=O | 6.42
53 | Cn1cnc2cc(C(=O)N3CCN(CCO)[C@@H]4CS(=O)(=O)C[C@@H]43)ccc21 | 2.74
54 | CS(=O)(=O)N1C[C@H]2CNC[C@@]2(C(=O)NCCCc2ccccc2)C1 | 0.334
55 | CCOCCC(=O)Nc1cc(C(N)=O)ccc1N1CCCC(C)C1 (centres undefined) | -43
56 | O=C(CCn1cncn1)N1CCCC(CO)(CCCc2ccccc2)C1 (centres undefined) | 4.25
57 | c1cc(-c2nc3c(c(NCCn4ccnn4)n2)CCNCC3)ccn1 | -56.4
58 | O=c1cc(N2CCCC2)cnn1CC(F)F | 6.93
59 | CC(C)c1cc(N2CCC(C(C)N3CCCC3)CC2)n2nccc2n1 (centres undefined) | -1.86
60 | Fc1ccccc1Cc1noc(CN2CCC(N3CCSCC3)CC2)n1 | -6.47
61 | CN1CCCC1CCn1ccnc1-c1ccc2ccccc2n1 (centres undefined) | 0.0773
62 | Cc1n[nH]c(C)c1CCNC(=O)C1CCCN(CC(N)=O)C1 (centres undefined) | -0.653
63 | Cc1cc(N(C)CCCn2cccn2)nc(N)n1 | 0.423
64 | CCCc1cnc(C)nc1N1CCC(Cc2ccc(CO)cc2)C1 (centres undefined) | -2.36
65 | Cc1nc2cc(OCc3nc(C(=O)NC(C)(CO)CO)co3)ccc2s1 | 47.6
66 | Cc1[nH]c2ccccc2c1CCNc1ncnc2c1CCNCC2 | -37.5

Row | SMILES | cytotoxicity at 10 µM [%]
67 | Cc1nc2c(c(N3CCCC(OCc4ccccn4)C3)n1)CCNCC2 (centres undefined) | 0.383
68 | O=C1CCCN1CCCC(=O)N1CCCCC1c1ccc(F)cc1 (centres undefined) | -43.2
69 | Cc1cccc(C(C)C)c1NC(=O)CN(C)C(C)c1nccs1 (centres undefined) | -129
70 | Cn1ncc(N2CCC(CNC3CC(C)(C)CC(C)(C)C3)C2)cc1=O (centres undefined) | -10.4
71 | Fc1ccccc1CN1CCCC2(CCN(c3ncccn3)C2)C1 (centres undefined) | -104
72 | CC(C)C1CN(C(=O)c2cc(=O)[nH]c(=O)[nH]2)CCCN1CC1CC1 (centres undefined) | -2.42
73 | CCCn1ncc(CN2CCCC(C(=O)c3ccc(Cl)cc3C)C2)c1C (centres undefined) | -6.35
74 | CSc1ncc(CNCC2(N3CCCCC3)Cc3ccccc3C2)cn1 | 5.07
75 | COCCCN1C(=O)CC[C@H]2CN(Cc3cc4ccccc4o3)CC[C@H]21 | 23.8
76 | Cc1cc(C(F)(F)F)nc(N2CCN(Cc3nccn3C)CC2)n1 | -4.28
77 | CNc1cc(C)nc(N2Cc3cnn(Cc4ccc(F)cc4)c3C2)n1 | 4.03
78 | O=C(Cc1cccs1)N1CCCC(CNS(=O)(=O)Cc2ccccc2)C1 (centres undefined) | 5.78
79 | CCN1CCN(C(=O)c2ccc3c(c2)NC(=O)CN3)[C@H]2CS(=O)(=O)C[C@H]21 | -52.9
80 | CN(CC1CCN(c2ccccc2)C1)c1ccc(Cn2ccnc2)cn1 (centres undefined) | -142
81 | Cc1nc(N)cc(N2CCCC(COc3cccc(F)c3)C2)n1 (centres undefined) | -1.53
82 | COCCN(Cc1ccccc1C)c1nc(C)nc2oc(C)nc12 | -51.8
83 | CC(=O)c1cnc(NCC2OCCc3ccccc32)nc1C (centres undefined) | -48.9
84 | CCn1nc(C)c(CCNC(=O)c2cccc(-n3cccn3)c2)c1C | -12.9
85 | Cc1nc(NCc2noc(C3CCCO3)n2)c2ccsc2n1 (centres undefined) | 49.9
86 | COCCCC1(CO)CCCN(Cc2nccs2)C1 (centres undefined) | 2.43
87 | COc1ccc(Oc2ncccc2F)cc1CN1CCCC1 | 2.09
88 | Cn1ccc(C(=O)N2CCCC(Cc3cccc4ncccc34)C2)n1 (centres undefined) | 22.1

Row | SMILES | cytotoxicity at 10 µM [%]
89 | CCc1nc(C2CCCN2Cc2noc(Cc3ccccc3)n2)no1 (centres undefined) | 1.29
90 | Cc1nc(C)n(CC2CCCN(c3ncnc4sccc34)C2)n1 (centres undefined) | 36.2
91 | c1cc(OCc2ccc3c(c2)OCO3)ccc1CNC1CC1 | 4.7
92 | CCc1ccc(S(=O)(=O)N2Cc3c(CN(C)C)nn(C)c3C2)cc1 | -106
93 | O=C1CC(c2ccncc2)C2(CCN(C(=O)c3cccs3)CC2)N1 (centres undefined) | -71.1
94 | Cc1cnc(N2C[C@@H]3[C@@H](C2)OCC(=O)N3CCN(C)C)nc1 | -4.35
95 | COc1cc(N2C[C@H]3CCC[C@@H](CN4CCOCC4)[C@H]3C2)ncn1 | -71.5
96 | O=C(NCc1cccnc1)[C@@H]1CC[C@@H]2[C@@H](CCN2c2ncc(F)cn2)O1 | -44.6
97 | c1ccc(-c2cc(CNCCCC3CCOC3)c3nnnn3c2)cc1 (centres undefined) | -22.3
98 | NCc1ccc(OC(F)F)cc1OC(F)F | -43
99 | Cc1n[nH]c2ncc(CNC3CCCN(c4ncccn4)C3)cc12 (centres undefined) | 23.6
100 | Cc1cncc(C(=O)N2CCO[C@H]3[C@H](Oc4ccccn4)CC[C@@H]32)c1 | -115
101 | Cn1cc(CN2CCOC3(CCCN(c4cccc(F)c4)C3)C2)cn1 (centres undefined) | -77.1
102 | CC(C)NC(=O)N1Cc2nccn2CC(CN2CCCC2)C1 (centres undefined) | -75.8
103 | O=C(NCc1cccnc1)[C@@H]1C[C@H]2[C@H](CCN2c2ncccn2)O1 | -66.6
104 | O=C(NCc1cccnc1)[C@H]1CC[C@@H]2[C@@H](CCN2c2ncccn2)O1 | -82.2
105 | O=C(c1ccoc1)N1CCC2(CC1)COC(COc1ccccn1)C2 (centres undefined) | -123
106 | Cn1nccc1-c1nc2c(cc1C(=O)O)CCN(C(=O)C1CC1)CC2 | -143
107 | CCNCCc1nc2cc(F)ccc2[nH]1 | 5.18
108 | COC1[C@@H]2CC[C@H]1CN(c1nc(C)nc3sccc13)C2 (some centres undefined) | 34
109 | CS(=O)(=O)c1ccc(CN2C[C@@H]3CC[C@H]2CN(c2ncccn2)C3)cc1 | 0.345
